Source: paper PMC8324497 (Cell Reports Medicine, 2021)

Key:
[1] = tested on: U-87 MG; assay: Cell proliferation assay; type: cell-based; settings: Homo sapiens, 72 h
In short: (§1)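 Adherent solid-tumour cells were seeded at 5,000 cells/well and allowed to attach for 16–24 h at 37°C, 5% CO2. They were exposed to the test compound at 0.0005–10 μM (3-fold serial dilutions) for 72 h. Alamar Blue was added (1X final) for 1–3 h and fluorescence read at 540 nm excitation, 590 nm emission. IC50 came from a sigmoidal variable-slope fit.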

[2] = tested on: DB; assay: Cell viability MTS assay; type: cell-based; settings: Homo sapiens, read-out: IC50 mean values
In short: (§2)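 Lymphoma suspension lines were grown in RPMI 1640 with 10–20% heat-inactivated FBS, 1% L-glutamine and penicillin-streptomycin at 37°C, 5% CO2. Cells were plated at 25,000/100 μL (96-well) or 250,000/mL (24-well) with DMSO 0.1% vehicle or rising compound concentrations for 24–72 h. MTS reagent was added at 1:5 and absorbance read at 490 nm. IC50 was taken from three independent experiments (mean ± SD).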

[3] = tested on: PC-3; assay: Cell proliferation assay; type: cell-based; settings: Homo sapiens, PC-3, 72 h
In short: as §1

[4] = tested on: LNCaP; assay: Cell proliferation assay; type: cell-based; settings: Homo sapiens, 72 h
In short: as §1

[5] = tested on: CA46; assay: Cell viability MTS assay; type: cell-based; settings: Homo sapiens, CA46, read-out: IC50 mean values
In short: as §2

[6] = tested on: ERK1/2 kinases; assay: Primary kinome screening, panel of 335 kinases; type: biochemical; settings: 1.0 μM
In short: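 Radiometric profiling against 335 purified serine/threonine, tyrosine and lipid kinases at a single fixed test-compound concentration of 1 uM. Residual activity (%) = 100 × (cpm of compound − low control)/(high control − low control).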

Which IC50 [1] does the source give for `Cc1cnc(NC2CCOCC2)nc1-n1cnc(C(=O)NC(CN)c2cc(F)cc(Cl)c2)c1` (stereo not drawn) [ASN007, N-(2-amino-1-(3-chloro-5-fluorophenyl)ethyl)-1-(5-methyl-2-((tetrahydro-2H-pyran-4-yl)amino)pyrimidin-4-yl)-1H-imidazole-4-carboxamide] here?
Its IC50 is greater than 10 µM.

And the IC50 [2]?
The IC50 was 1700 nM.

And the IC50 [3]?
Its IC50 is greater than 10 µM.

What about the IC50 [4] of the same molecule?
Its IC50 is greater than 10 µM.

And the IC50 [5]?
The IC50 was greater than 10 µM.

And the kinase selectivity [6]?
Its kinase selectivity is “selective inhibition of ERK1/2 kinases”.
